Converted amounts (≈) assume the structure as drawn. The source made the active and inactive calls. No cut-off for these calls is given here.
Tests used:
Format in all cases: functional, organism-based
Influenza A virus = assay: Antiviral activity against influenza A virus infected in MDCK cells
In short: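 Each compound (1.0 mg) was dissolved in 100 µL methanol, then in MEM, giving a 1 mg/mL stock. Compounds were tested at noncytotoxic concentrations against influenza A virus and HSV type I.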

Staphylococcus aureus = assay: Antimicrobial activity against Staphylococcus aureus ATCC 6538 at 200 ug/disk by agar diffusion method
In short: (§1)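 Agar diffusion per European Pharmacopoeia. Antibiotic medium No. 1 inoculated with cell suspension and poured into plates. Paper disks loaded with 200 µg substance placed on the cooled agar, then prediffused 2 h in a refrigerator. Incubation 18 h at 37 °C (C. maltosa at 27 °C). Inhibition zone diameters read at end of incubation. Penicillin G positive control.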

Escherichia coli = assay: Antimicrobial activity against Escherichia coli ATCC 11229 at 200 ug/disk by agar diffusion method; in short: as §1
Candida maltosa = assay: Antimicrobial activity against Candida maltosa SBUG 700 at 200 ug/disk by agar diffusion method; in short: as §1

Row | SMILES | IC50 (Influenza A virus) | Activity (Staphylococcus aureus) | Activity (Escherichia coli) | Activity (Candida maltosa) | Activity (Influenza A virus)
1 | CC(C)[C@@H](C)/C=C/[C@@H](C)[C@H]1CC[C@H]2C3=CC[C@H]4C[C@@H](O)CC[C@]4(C)[C@H]3CC[C@]12C | 0.78 µg/mL (≈ 1.96 µM) | inactive | inactive | inactive | –
2 | NC12CC3CC(CC(C3)C1)C2.O=S(=O)(O)O [AMANTADINE SULFATE] | 15 µg/mL | – | – | – | –
3 | C/C(=C\CC[C@@H](C)[C@H]1CC[C@@]2(C)C3=C(CC[C@]12C)[C@@]1(C)CCC(=O)C(C)(C)[C@@H]1CC3=O)CO [GANODERONE A] | – | inactive | inactive | inactive | inactive
4 | C/C(C=O)=C\CC[C@@H](C)[C@H]1CC[C@@]2(C)C3=C(CC[C@]12C)[C@@]1(C)CCC(=O)C(C)(C)[C@@H]1CC3=O [LUCIALDEHYDE B] | 3 µg/mL (≈ 6.63 µM) | inactive | inactive | inactive | –
5 | C/C(C=O)=C\CC[C@@H](C)[C@H]1CC[C@@]2(C)C3=CC[C@H]4C(C)(C)C(=O)CC[C@]4(C)C3=CC[C@]12C [GANODERAL A] | – | – | – | – | inactive
6 | C/C(=C\CC[C@@H](C)[C@H]1CC[C@@]2(C)C3=CC[C@H]4C(C)(C)C(=O)CC[C@]4(C)C3=CC[C@]12C)CO [GANODEROL A] | – | inactive | inactive | inactive | inactive
7 | C[C@H](CCC1OC1(C)CO)[C@H]1CC[C@@]2(C)C3=C(CC[C@]12C)[C@@]1(C)CCC(=O)C(C)(C)[C@@H]1CC3=O (stereo not given in full) [GANODERONE C] | 2.6 µg/mL (≈ 5.52 µM) | – | – | – | –
8 | CC(C)[C@@H](C)/C=C/[C@@H](C)[C@H]1CC[C@H]2C3=CCC4CC(=O)CC[C@]4(C)[C@H]3CC[C@]12C (stereo not given in full) | – | inactive | inactive | inactive | –
9 | CC(CC(=O)C[C@@](C)(O)C1=C[C@H](O)[C@]2(C)[C@]1(C)C(=O)C=C1[C@@]3(C)CCC(=O)C(C)(C)[C@@H]3C[C@H]3O[C@@]132)C(=O)O (stereo not given in full) | – | inactive | inactive | inactive | –

— ChEMBL document CHEMBL1151276, “Antiviral Terpenoid Constituents of Ganoderma pfeifferi” (J Nat Prod, 2005)
